Activity calls are given as the source filed them. Unless noted, no cut-off for these calls is given here.
How the values were obtained:
Mus musculus [1] = assay: In vivo antagonism of guanabenz-induced hypothermia in mice after intraperitoneal administration; […]; type: functional, organism-based
In short: (§1)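 Male NMRI mice, 30-32 g, 5 per dose; test drug or vehicle given ip, then 5 min later guanabenz 1 mg/kg ip. Rectal temperature read by thermistor probe 25 min after guanabenz. Inhibition means temperature > 36 °C. […] Active dose range = doses inhibiting in more than 80% of animals.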

Mus musculus [2] = assay: In vivo antagonism of guanabenz-induced hypothermia in mice after peroral administration at a dose of 10-40 mg/kg; type: functional; settings: po
In short: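 Male NMRI mice (30-32 g) dosed by oral gavage with drug or vehicle; 35 min later, guanabenz 1 mg/kg ip. Rectal temperature was taken 25 min after guanabenz with a thermistor probe. Inhibition meant temperature > 36 °C. Five mice were used per dose. The active dose range is the doses inhibiting hypothermia in more than 80% of animals.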

[3] = target: T1, Adrenergic receptor alpha-1 (Rattus norvegicus, UniProt P15823+P23944+P43140); assay: In vitro inhibition of specific binding of [3H]- prazosin to alpha-1 adrenergic receptor site in rat brain membranes.; type: cell membranes
T1 sequence (P15823 whole entry): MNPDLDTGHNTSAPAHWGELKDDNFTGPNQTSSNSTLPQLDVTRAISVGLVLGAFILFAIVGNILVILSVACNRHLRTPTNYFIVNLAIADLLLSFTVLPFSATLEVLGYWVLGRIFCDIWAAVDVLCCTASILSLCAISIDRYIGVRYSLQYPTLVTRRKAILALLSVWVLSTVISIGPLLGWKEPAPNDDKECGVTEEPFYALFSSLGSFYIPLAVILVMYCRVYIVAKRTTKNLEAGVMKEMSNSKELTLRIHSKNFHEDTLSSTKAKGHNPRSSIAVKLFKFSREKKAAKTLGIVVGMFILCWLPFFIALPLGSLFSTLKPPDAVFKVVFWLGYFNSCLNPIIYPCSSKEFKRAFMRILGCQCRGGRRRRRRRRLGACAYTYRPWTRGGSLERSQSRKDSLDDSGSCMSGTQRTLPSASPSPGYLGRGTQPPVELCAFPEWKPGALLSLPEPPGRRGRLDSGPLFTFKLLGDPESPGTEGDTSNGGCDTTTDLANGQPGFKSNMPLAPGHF
T1 sequence (P23944 whole entry): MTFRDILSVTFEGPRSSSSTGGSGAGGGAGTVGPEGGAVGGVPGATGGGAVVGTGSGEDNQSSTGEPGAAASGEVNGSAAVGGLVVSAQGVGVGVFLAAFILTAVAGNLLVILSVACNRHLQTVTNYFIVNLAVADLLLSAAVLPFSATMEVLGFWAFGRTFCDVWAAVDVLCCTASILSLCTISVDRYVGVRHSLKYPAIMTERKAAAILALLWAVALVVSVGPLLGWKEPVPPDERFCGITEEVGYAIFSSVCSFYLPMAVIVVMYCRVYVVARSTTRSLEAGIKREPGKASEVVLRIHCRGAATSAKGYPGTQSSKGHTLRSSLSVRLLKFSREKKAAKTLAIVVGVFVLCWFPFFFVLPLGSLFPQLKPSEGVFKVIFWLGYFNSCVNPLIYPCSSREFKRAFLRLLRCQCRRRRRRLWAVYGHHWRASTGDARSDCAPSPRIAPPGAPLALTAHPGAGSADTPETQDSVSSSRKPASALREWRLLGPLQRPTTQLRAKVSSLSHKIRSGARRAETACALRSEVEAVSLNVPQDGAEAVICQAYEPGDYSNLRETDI
T1 sequence (P43140 whole entry): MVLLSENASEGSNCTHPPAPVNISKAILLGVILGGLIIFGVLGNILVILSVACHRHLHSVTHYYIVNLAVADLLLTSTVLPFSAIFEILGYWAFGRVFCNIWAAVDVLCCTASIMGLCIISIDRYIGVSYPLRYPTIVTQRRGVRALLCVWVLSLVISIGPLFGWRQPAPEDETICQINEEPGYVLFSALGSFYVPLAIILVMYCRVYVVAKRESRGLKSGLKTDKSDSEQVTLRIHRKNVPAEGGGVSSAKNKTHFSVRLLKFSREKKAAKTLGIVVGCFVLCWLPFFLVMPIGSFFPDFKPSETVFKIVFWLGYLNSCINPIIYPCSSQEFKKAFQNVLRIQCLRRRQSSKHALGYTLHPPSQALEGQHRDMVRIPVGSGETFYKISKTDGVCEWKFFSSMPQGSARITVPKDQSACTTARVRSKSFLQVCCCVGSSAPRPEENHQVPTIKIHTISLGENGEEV

D(2) dopamine receptor = D(2) dopamine receptor (Rattus norvegicus, UniProt P61169); assay: In vitro inhibition of specific binding of [3H]-YM 09151-2 to Dopamine receptor D2 site in rat striatal tissue.; type: tissue-based, Striatum
Mus musculus [4] = assay: In vivo antagonism of guanabenz-induced hypothermia in mice after intraperitoneal administration at a dose of 2.5-10 mg/kg; type: functional; settings: ip
In short: (§2)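 Male NMRI mice, 30-32 g, 5 per dose; test drug or vehicle given ip, then 5 min later guanabenz 1 mg/kg ip. Rectal temperature read by thermistor probe 25 min after guanabenz. Inhibition means temperature > 36 °C. Active dose range = doses inhibiting in more than 80% of animals.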

[5] = target: T2, Adrenergic receptor alpha-2 (Rattus norvegicus, UniProt P22086+P19328+P22909); assay: In vitro inhibition of binding of [3H]-RX-821002 to alpha-2 adrenergic receptor site in rat brain membranes.; type: cell membranes
T2 sequence (P22086 whole entry): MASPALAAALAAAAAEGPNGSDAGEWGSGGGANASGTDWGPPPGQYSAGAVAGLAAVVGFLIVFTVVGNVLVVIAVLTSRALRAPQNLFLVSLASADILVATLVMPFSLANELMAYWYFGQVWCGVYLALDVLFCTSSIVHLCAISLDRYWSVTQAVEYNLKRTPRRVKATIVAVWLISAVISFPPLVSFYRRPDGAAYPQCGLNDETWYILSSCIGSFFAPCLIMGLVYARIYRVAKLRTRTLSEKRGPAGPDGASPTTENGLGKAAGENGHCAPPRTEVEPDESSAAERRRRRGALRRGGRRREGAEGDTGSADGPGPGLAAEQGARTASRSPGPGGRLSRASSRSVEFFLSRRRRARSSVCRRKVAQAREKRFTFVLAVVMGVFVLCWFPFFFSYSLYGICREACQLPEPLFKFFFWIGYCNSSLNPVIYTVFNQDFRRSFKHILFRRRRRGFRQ
T2 sequence (P19328 whole entry): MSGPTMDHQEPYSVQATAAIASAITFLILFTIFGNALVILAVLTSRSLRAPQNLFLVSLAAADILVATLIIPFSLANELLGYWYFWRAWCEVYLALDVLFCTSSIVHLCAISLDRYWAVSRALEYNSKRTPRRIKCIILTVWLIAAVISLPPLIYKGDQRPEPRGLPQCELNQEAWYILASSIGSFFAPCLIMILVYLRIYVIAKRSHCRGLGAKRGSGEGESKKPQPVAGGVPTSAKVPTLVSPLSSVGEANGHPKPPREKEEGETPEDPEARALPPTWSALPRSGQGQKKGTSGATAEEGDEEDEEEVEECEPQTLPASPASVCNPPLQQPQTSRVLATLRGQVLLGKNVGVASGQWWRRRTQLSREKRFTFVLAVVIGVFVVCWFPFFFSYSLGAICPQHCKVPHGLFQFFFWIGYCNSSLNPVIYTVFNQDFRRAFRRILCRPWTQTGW
T2 sequence (P22909 whole entry): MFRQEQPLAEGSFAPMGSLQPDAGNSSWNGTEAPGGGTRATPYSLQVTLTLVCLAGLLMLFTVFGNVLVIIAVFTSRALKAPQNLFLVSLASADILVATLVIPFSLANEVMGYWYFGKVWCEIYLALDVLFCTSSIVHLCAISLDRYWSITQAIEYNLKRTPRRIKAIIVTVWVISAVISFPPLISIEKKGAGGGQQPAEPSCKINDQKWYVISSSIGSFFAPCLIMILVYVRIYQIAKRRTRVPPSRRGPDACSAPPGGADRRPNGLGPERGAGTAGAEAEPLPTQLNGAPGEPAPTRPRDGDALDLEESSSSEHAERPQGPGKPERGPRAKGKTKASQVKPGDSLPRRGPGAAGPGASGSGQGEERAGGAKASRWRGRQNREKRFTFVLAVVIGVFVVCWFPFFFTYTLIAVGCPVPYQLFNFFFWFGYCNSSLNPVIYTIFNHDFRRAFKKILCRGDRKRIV

Mus musculus [6] = assay: In vivo antagonism of guanabenz-induced hypothermia in mice after peroral administration; Inactive; type: functional, organism-based
In short: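 Male NMRI mice (30-32 g), five per dose; vehicle or drug by oral gavage, guanabenz 1 mg/kg ip 35 min later. Rectal temperature by thermistor 25 min post-guanabenz; inhibition scored as temperature > 36 °C. […] Active range is doses giving inhibition in more than 80% of mice.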

Mus musculus [7] = assay: In vivo antagonism of guanabenz-induced hypothermia in mice after intraperitoneal administration at a dose of 0.04-10 mg/kg; type: functional; settings: ip; in short: as §1
Mus musculus [8] = assay: In vivo antagonism of guanabenz-induced hypothermia in mice after intraperitoneal administration at a dose of 0.63-10 mg/kg; type: functional; settings: ip; in short: as §2
Mus musculus [9] = assay: In vivo antagonism of guanabenz-induced hypothermia in mice after peroral administration at a dose of 2.5-40 mg/kg; type: functional; settings: po
In short: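 Male NMRI mice (30-32 g), five per dose; vehicle or drug by oral gavage, guanabenz 1 mg/kg ip 35 min later. Rectal temperature by thermistor 25 min post-guanabenz; inhibition scored as temperature > 36 °C. Active range is doses giving inhibition in more than 80% of mice.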

Mus musculus [10] = assay: In vivo antagonism of guanabenz-induced hypothermia in mice after intraperitoneal administration at a dose of 10 mg/kg; type: functional; settings: ip; in short: as §1
Mus musculus [11] = assay: In vivo antagonism of guanabenz-induced hypothermia in mice after intraperitoneal administration at a dose of 0.63 mg/kg; type: functional; settings: ip; in short: as §1
Mus musculus [12] = assay: In vivo antagonism of guanabenz-induced hypothermia in mice after intraperitoneal administration; type: functional; settings: ip; in short: as §1

D(2) dopamine receptor, sequence (P61169 whole entry): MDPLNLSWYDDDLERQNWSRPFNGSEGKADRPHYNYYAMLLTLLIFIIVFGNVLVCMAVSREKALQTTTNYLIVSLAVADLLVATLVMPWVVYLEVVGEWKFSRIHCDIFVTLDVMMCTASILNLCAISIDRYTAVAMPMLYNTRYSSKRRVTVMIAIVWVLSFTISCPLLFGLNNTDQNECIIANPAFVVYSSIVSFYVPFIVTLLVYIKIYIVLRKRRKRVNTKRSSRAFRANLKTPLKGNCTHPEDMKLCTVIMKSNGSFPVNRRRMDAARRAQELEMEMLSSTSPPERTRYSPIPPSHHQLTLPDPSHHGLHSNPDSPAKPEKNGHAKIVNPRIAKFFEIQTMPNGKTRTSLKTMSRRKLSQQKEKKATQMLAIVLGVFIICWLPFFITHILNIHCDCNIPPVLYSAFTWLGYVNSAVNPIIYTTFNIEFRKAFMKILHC

| IC50 [3] [nM] | IC50 (D(2) dopamine receptor) [nM] | IC50 [5] [nM] | SMILES | NA (Mus musculus [1]) | further results |
| --- | --- | --- | --- | --- | --- |
| – | – | – | O=C(NCCC1CCN(CC2COc3ccccc3O2)CC1)Nc1ccc(O)cc1 (centres undefined) | inactive | – |
| 85 | 80 | 1.8 | Cc1cccc(C)c1N1CCN(CCC2CCN(CC3COc4ccccc4O3)CC2)C1=O (centres undefined) | – | ED50 (Mus musculus [2]): 5.01 mg/kg; ED50 (Mus musculus [4]): 0.41 mg/kg |
| – | – | – | O=C(NC(=S)NCCC1CCN(CC2COc3ccccc3O2)CC1)c1ccccc1 (centres undefined) | inactive | NA (Mus musculus [6]): inactive |
| – | – | – | O=C(NCCC1CCN(CC2COc3ccccc3O2)CC1)C(c1ccccc1)c1ccccc1 (centres undefined) | inactive | NA (Mus musculus [6]): inactive |
| 70 | 550 | 25 | O=C1Nc2ccccc2CN1CC1CCN(CC2COc3ccccc3O2)CC1 (centres undefined) | – | – |
| – | – | – | S=C(NCCC1CCN(CC2COc3ccccc3O2)CC1)Nc1ccccc1 (centres undefined) | – | ED50 (Mus musculus [7]): 0.02 mg/kg |
| 70 | 135 | 4 | CCOc1cccc(OCC)c1N1CCN(CCC2CCN(CC3COc4ccccc4O3)CC2)C1=O (centres undefined) | – | ED50 (Mus musculus [9]): 0.53 mg/kg; ED50 (Mus musculus [10]): 0.89 mg/kg |
| – | – | – | COc1ccc(NC(=O)NCCC2CCN(CC3COc4ccccc4O3)CC2)cc1 (centres undefined) | – | ED50 (Mus musculus [11]): 0.27 mg/kg |
| – | – | – | O=C(NCCC1CCN(CC2COc3ccccc3O2)CC1)NCc1ccccc1 (centres undefined) | – | ED50 (Mus musculus [12]): 1.78 mg/kg |

| SMILES | IC50 [3] [nM] | IC50 (D(2) dopamine receptor) [nM] | IC50 [5] [nM] | NA (Mus musculus [1]) | further results |
| --- | --- | --- | --- | --- | --- |
| c1ccc2c(c1)OCC(C1=NCCN1)O2 (centres undefined) [IDAZOXAN] | – | > 10000 | – | – | ED50 (Mus musculus [2]): 0.89 mg/kg; ED50 (Mus musculus [8]): 0.31 mg/kg |

From ChEMBL document CHEMBL1133675, “New substituted 1-(2,3-dihydrobenzo[1, 4]dioxin-2-ylmethyl)piperidin-4-yl derivatives with alpha(2)-adrenoceptor antagonist activity” (J Med Chem, 2000)
